Activity calls are given as the source filed them. No cut-off for these calls is given here.
Legend:
[1] = Cytotoxicity against human SNU638 cells; format: functional, cell-based; details: SNU-638
K562 = experiment: Cytotoxicity against human K562 cells; format: functional, cell-based
Escherichia coli = experiment: Antibacterial activity against Escherichia coli ATCC 35270; format: functional
Bacillus subtilis = experiment: Antibacterial activity against Bacillus subtilis ATCC 6633; format: functional
A549 = experiment: Cytotoxicity against human A549 cells; format: functional, cell-based
Candida albicans = experiment: Antifungal activity against Candida albicans; format: functional, organism-based
[2] = Cytotoxicity against human HCT116 cells; format: functional, cell-based; details: HCT-116
[3] = Cytotoxicity against human SKHEP1 cells; format: functional, cell-based; details: SK-HEP1
Proteus hauseri = experiment: Antibacterial activity against Proteus hauseri NBRC 3851; format: functional
Staphylococcus aureus = experiment: Antibacterial activity against Staphylococcus aureus ATCC 6538p; format: functional
Salmonella enterica = experiment: Antibacterial activity against Salmonella enterica ATCC 14028; format: functional
Kocuria rhizophila = experiment: Antibacterial activity against Kocuria rhizophila NBRC 12708; format: functional
MDA-MB-231 = experiment: Cytotoxicity against human MDA-MB-231 cells; format: functional, cell-based
[4] = Inhibition of Candida albicans isocitrate lyase using isocitrate substrate
Outline: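 Recombinant ICL at 2.5 μg/mL in 20 mM sodium phosphate buffer, pH 7.0, with 1.27 mM threo-DL(+)-isocitrate, 3.75 mM MgCl2 and 4.1 mM phenylhydrazine. Reaction started on substrate addition, with or without inhibitor in DMSO (0.5% final). After 30 min at 37 °C, glyoxylate phenylhydrazone was read at 324 nm. Percent inhibition was taken against an inhibitor-free control, with 3-nitropropionic acid as positive control.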

Aspergillus fumigatus = experiment: Antifungal activity against Aspergillus fumigatus; format: functional, organism-based

| SMILES | IC50 [1] [µM] | IC50 (K562) [µM] | MIC (Escherichia coli) [µg/mL] | MIC (Bacillus subtilis) [µg/mL] | IC50 (A549) [µM] | Activity (Candida albicans) | IC50 [2] [µM] | IC50 [3] [µM] | MIC (Proteus hauseri) [µg/mL] | MIC (Staphylococcus aureus) [µg/mL] | MIC (Salmonella enterica) [µg/mL] | MIC (Kocuria rhizophila) [µg/mL] | IC50 (MDA-MB-231) [µM] | IC50 ([4]; read-out: IC50) [µM] | Activity (Aspergillus fumigatus) | IC50 [4] [µg/mL] |
| --- | --- | --- | --- | --- | --- | --- | --- | --- | --- | --- | --- | --- | --- | --- | --- | --- |
| CO[C@@H](C[C@@H](C)[C@@H](O)/C=C/C=C/CNC(=O)C(C)(C)[C@H](O)/C(C)=C/C=C/C=C/C(C)=C(\C)[N+](=O)[O-])[C@]1(O)[C@@H](C)C(=O)N(C)[C@@]12COC2=O | > 100 | > 100 | > 128 | > 128 | > 100 | inactive | > 100 | > 100 | > 128 | > 128 | > 128 | > 128 | > 100 | 40 | inactive |  |
| CO[C@@H](C[C@@H](C)[C@@H](O)/C=C/C=C/CNC(=O)C(C)(C)[C@H](O)/C(C)=C/C=C/C=C/C(C)=C(\C)[N+](=O)[O-])[C@]1(O)[C@@H](C)C(=O)N(C)[C@]12C(=O)O[C@@H]2C | > 100 | > 100 | > 128 | > 128 | > 100 | inactive | > 100 | > 100 | > 128 | > 128 | > 128 | > 128 | > 100 | 50 | inactive |  |
| CO[C@@H](C[C@@H](C)[C@@H](O)/C=C/C=C/CNC(=O)C(C)(C)[C@H](O)\C(C)=C/C=C/C=C/C(C)=C(\C)[N+](=O)[O-])[C@]1(O)[C@@H](C)C(=O)N(C)[C@]12C(=O)O[C@@H]2C | > 100 | > 100 | > 128 | > 128 | > 100 | inactive | > 100 | > 100 | > 128 | > 128 | > 128 | > 128 | > 100 | 120 | inactive |  |
| O=C(O)CC[N+](=O)[O-] |  |  |  |  |  |  |  |  |  |  |  |  |  |  |  | 4.2 |
| COC(CC(C)C(O)/C=C/C=C/CNC(=O)C(C)(C)C(O)\C(C)=C/C=C\C=C\C(C)=C(/C)[N+](=O)[O-])C1(O)C(C)C(=O)N(C)C12C(=O)OC2C (stereo unspecified) [LAJOLLAMYCIN] | > 100 | > 100 | > 128 | > 128 | > 100 | inactive | > 100 | > 100 | > 128 | > 128 | > 128 | > 128 | > 100 | 42 | inactive |  |

From ChEMBL document CHEMBL3351291, “Lajollamycins, nitro group-bearing spiro-β-lactone-γ-lactams obtained from a marine-derived Streptomyces sp” (J Nat Prod, 2014)
